Measurements from paper PMC11152992 (Nature, 2024).

Tests used:
5-HT1A = biological target: T1, 5-HT1A (Homo sapiens, UniProt P08908); test: 5-HT1A-mediated Gi1 activation, BRET; assay type: cell-based
T1 sequence (P08908 1-422): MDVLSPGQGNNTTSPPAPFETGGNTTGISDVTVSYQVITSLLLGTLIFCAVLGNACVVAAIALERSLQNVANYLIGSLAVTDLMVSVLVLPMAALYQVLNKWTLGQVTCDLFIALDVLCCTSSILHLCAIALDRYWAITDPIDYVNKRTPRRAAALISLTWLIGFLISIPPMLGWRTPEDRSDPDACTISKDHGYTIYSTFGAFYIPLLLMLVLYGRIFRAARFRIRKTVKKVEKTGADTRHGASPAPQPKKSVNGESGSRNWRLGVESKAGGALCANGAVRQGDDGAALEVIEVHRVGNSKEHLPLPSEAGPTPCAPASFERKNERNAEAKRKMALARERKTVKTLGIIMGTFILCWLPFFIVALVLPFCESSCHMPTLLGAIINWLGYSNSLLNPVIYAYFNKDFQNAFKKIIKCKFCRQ

[1] = Mouse brain tissue binding; assay type: in vitro ADME
[2] = tested on: chronic social defeat stress mice; test: Social interaction; assay type: in vivo, C57BL/6J mice
In short: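 Male C57BL/6J mice, 8 weeks old, had 10 consecutive days of 10-min defeat by a new CD-1 aggressor each day, then were housed overnight across a partition; controls were pair-housed and handled daily. Drug or vehicle was given 1 h after the last defeat, with SI testing 24 h later. The interaction ratio was interaction-zone time, target vs no-target; corner time and no-target locomotion were also scored. Pooled from three experiments; two-way ANOVA; resilient (>1) vs susceptible (<1) compared by Fisher's exact test.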

[3] = tested on: chronic social defeat stress mice; test: Sucrose preference test after chronic social defeat stress; assay type: in vivo, C57BL/6J mice; conditions: 1 mg kg^-1 s.c., 1% sucrose two-bottle choice
In short: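 Chronic social defeat was 10 days of 10-min bouts by CD-1 aggressors in male C57BL/6J mice. On day 10, stressed mice were housed singly and habituated to two water bottles, then given a two-bottle choice between water and 1% sucrose. Data were pooled from two independent experiments.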

[4] = Human plasma protein binding; assay type: in vitro ADME; conditions: Human Plasma
[5] = biological target: serotonin transporter (SERT) (Homo sapiens, UniProt P31645); test: Serotonin transporter uptake inhibition; assay type: cell-based
Chain of serotonin transporter (SERT) (P31645 whole entry, species assumed): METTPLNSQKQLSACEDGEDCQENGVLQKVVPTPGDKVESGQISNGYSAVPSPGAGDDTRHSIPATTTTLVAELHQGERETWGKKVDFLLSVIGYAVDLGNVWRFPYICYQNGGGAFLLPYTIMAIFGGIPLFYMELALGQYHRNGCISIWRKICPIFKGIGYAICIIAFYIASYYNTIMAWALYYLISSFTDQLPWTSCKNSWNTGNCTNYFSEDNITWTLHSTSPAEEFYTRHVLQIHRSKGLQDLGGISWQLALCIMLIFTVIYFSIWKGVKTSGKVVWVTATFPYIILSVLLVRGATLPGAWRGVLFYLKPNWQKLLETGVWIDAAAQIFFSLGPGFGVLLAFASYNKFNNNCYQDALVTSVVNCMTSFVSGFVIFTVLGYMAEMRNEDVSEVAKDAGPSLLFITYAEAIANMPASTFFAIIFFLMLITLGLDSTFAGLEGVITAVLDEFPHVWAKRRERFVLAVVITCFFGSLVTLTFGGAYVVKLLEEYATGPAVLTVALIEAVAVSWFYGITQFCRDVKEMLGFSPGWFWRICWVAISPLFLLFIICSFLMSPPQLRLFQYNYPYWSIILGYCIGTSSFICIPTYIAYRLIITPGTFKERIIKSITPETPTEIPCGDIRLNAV

5-HT2A = 5-HT2A (Homo sapiens, UniProt P28223); test: 5-HT2A-mediated Gq activation, BRET; assay type: cell-based; conditions: read-out: Gq BRET EC50; 5-HT2A-mediated Gq activation
Chain of 5-HT2A (P28223 whole entry): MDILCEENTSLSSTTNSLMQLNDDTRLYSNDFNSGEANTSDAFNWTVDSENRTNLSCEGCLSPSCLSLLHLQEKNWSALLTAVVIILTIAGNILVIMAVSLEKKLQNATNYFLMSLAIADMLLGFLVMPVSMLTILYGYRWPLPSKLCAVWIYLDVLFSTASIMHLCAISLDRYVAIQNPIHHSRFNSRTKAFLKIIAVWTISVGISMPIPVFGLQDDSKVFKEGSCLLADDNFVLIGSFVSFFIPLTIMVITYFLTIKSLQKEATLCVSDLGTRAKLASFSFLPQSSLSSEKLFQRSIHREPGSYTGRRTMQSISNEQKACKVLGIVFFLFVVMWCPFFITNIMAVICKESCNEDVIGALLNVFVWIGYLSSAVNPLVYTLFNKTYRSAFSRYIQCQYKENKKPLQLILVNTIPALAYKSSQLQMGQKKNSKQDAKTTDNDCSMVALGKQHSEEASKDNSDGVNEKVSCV

[6] = tested on: head-twitch response (measure of 5-HT2A activation); test: Head-twitch response; assay type: in vivo, C57BL/6J mice; conditions: mice, doses up to 3 mg kg^-1, in the presence or absence of WAY-100635
[7] = Mouse plasma protein binding; assay type: in vitro ADME; conditions: Mouse Plasma
[8] = Pharmacokinetics in plasma and brain after s.c. administration; assay type: in vivo, C57BL/6 male mice; conditions: mice; for AUClast / Cmax: 1 mg/kg SC
In short: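 Male C57BL/6 mice (27; 3 per time point) received a subcutaneous solution formulation. Retro-orbital blood (~60 μl) was taken under light isoflurane at 0.083–12 h. Plasma and brain levels were measured by LC–MS/MS with non-compartmental analysis: Cmax and Tmax as observed, AUClast by linear trapezoidal rule, Kp calculated. For plasma protein binding, compound was spiked at 5 μM final into mouse plasma and dialysed 4 h at 37 °C.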

[9] = tested on: other neurotransmitter transporters (OCT1, OCT2, PMAT); test: OCT1, OCT2 and PMAT uptake inhibition; assay type: cell-based
[10] = tested on: all other G protein-coupled 5-HT receptors; test: Off-target activity at 5-HT receptors; assay type: cell-based, human; conditions: compared with activity at 5-HT1A
[11] = tested on: locomotor activity (measure of 5-HT1A activation); test: Open-field locomotion assay; assay type: in vivo, C57BL/6J mice; conditions: mice, s.c.
In short: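 Male C57BL/6J mice aged 10–15 weeks were habituated for 30 min, then pretreated with vehicle or WAY-100635 (1 or 2 mg kg⁻¹ s.c.). Test compound followed 15 min later, s.c. at 0.1–3 or 0.3–10 mg kg⁻¹. Mice were placed immediately in a clear arena lit at about 330 lux. Observers were blinded; total locomotion was recorded automatically over 30 min, n = 7–8 per group.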

## COc1ccc2[nH]cc(CCN3CCCC3)c2c1F [4-F,5-MeO-PyrT, 4-fluoro, 5-methoxypyrrolidinyl-tryptamine]
5-HT1A; 5-HT1A-mediated activation of Gi1, BRET
  maximum drug effect (Emax): 102.8 % of 5-HT
5-HT1A; Gi BRET at 5-HT1A versus Gq BRET at 5-HT2A
  selectivity for 5-HT1A > 5-HT2A: greater than 800 fold
5-HT1A; read-out: Gi BRET EC50, 5-HT1A-mediated Gi1 activation, HEK293-T cells
  EC50: 0.37 nM
[1]
  % Bound Mean: 82.5%
  % Recovery: 88%
  % Unbound: 17.5%
  brain tissue binding: 82.5%
  fu: 0.175
[1]; 37 °C
  % Compound remaining at 4 h: 96%
[1]; replicate 1, 4 h at 37 °C
  % Bound R1: 84.3%
[2]; 1 mg kg^-1 s.c. 1 h after last defeat, SI test 24 h later
  social avoidance phenotype (decreased interaction ratio) in stress-exposed mice: rescued
[2]; 1 mg kg^-1 s.c., non-stressed mice
  interaction ratio in control mice, drug versus vehicle: did not show any distinguishable differences in IR
[2]; drug-treated stressed mice
  increased time in the corners of the arena in defeated mice: no longer observed
[2]; drug-treated versus vehicle-treated stressed mice
  number of resilient mice (SI ratio > 1): increased the number of resilient mice
[3]
  sucrose preference in stressed mice relative to vehicle-treated animals: significantly increased sucrose preference
[4]
  % Bound Mean: 26.01%
  % Recovery: 81.8%
  % Unbound: 73.99%
  fu: 0.740
[4]; 37 °C
  % Compound remaining at 4 h: 97.9%
[4]; replicate 1, 4 h at 37 °C
  % Bound R1: 22.19%
[5]
  activity at the serotonin transporter (in words): substantially reduced activity
5-HT2A
  EC50: 300 nM
[6]
  HTR (in words): did not produce notable HTR
[7]
  % Bound Mean: 37.36%
  % Recovery: 84.7%
  % Unbound: 62.64%
  fu: 0.626
[7]; 37 °C
  % Compound remaining at 4 h: 105.6%
[7]; replicate 1, 4 h at 37 °C
  % Bound R1: 32.04%
[8]; Brain
  AUClast: 128.34 ng·h/mL
  Cmax: 143.35 ng/mL
[8]; Plasma
  AUClast: 26.40 ng·h/mL
  Cmax: 44.02 ng/mL
[8]; 1 mg kg^-1 s.c.
  time within which compound was largely cleared: ≤ 2 h
  total brain-to-plasma ratio: 3.3
  unbound brain-to-plasma ratio: 0.91
[8]; 1 mg kg^-1 s.c., following drug administration
  time of peak brain penetration: 30 min
[8]; s.c. dose of 1 mg kg^-1, at 82.5% brain tissue binding
  estimated free drug concentration in the brain at Tmax: about 100 nM
[9]
  activity at other neurotransmitter transporters (in words): substantially reduced activity
[10]
  activity at other 5-HT receptors (in words): substantially reduced activity
[11]
  locomotor activity in the open-field test (in words): dose-dependent locomotor suppression
  lowest dose that produced suppression of locomotion: 0.03 mg/kg
